Assay results reported in ChEMBL document CHEMBL4330057, “Second generation of diazachrysenes: Protection of Ebola virus infected mice and mechanism of action” (Eur J Med Chem, 2019).
pEC50: −log10 of the molar value. Calls of active or inactive are those of the source. The rule behind the calls is not given here.

Experiments:
Ebolavirus [1] = experiment: Antiviral activity against Ebolavirus; assay type: functional, organism-based; settings: Orthoebolavirus
Ebolavirus [2] = experiment: Antiviral activity against Ebolavirus infected in mouse assessed as protection against viral infection at 300 mg/kg/day relative to control; assay type: functional
[3] = Cytotoxicity against human HeLa cells after 2 hrs by high content imaging analysis; assay type: cell-based
Ebolavirus [4] = experiment: Antiviral activity against Ebolavirus H. sapiens-wt/1995/Kikwit-9510621 infected in human HeLa cells assessed as inhibition of viral infection pretreated for 2 hrs followed by viral infection and measured after 48 hrs by EboV GP immunostaining based high content imaging analysis; assay type: functional, organism-based; settings: for EC90 / pEC50: Orthoebolavirus, H. sapiens-wt/1995/Kikwit-9510621, HeLa; for pEC50: read-out: EC50
[5] = Selectivity index, ratio of CC50 for human HeLa cells to EC50 for Ebolavirus H. sapiens-wt/1995/Kikwit-9510621 infected in human HeLa cells; assay type: toxicity, cell-based; settings: read-out: Ratio CC50/EC50
Ebolavirus [6] = experiment: Antiviral activity against Ebolavirus infected in mouse assessed as protection against viral infection at 24 mg/kg/day relative to control; assay type: functional
[7] = Apparent permeability from apical to basolateral side in MDCK cells; assay type: ADME, cell-based, Canis lupus familiaris; settings: dog
Outline: (§1)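 Apparent permeability measured in MDCK cell monolayers, apical→basolateral and basolateral→apical directions, three biological replicates.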

[8] = Apparent permeability from basolateral to apical side in MDCK cells; assay type: ADME, cell-based, Canis lupus familiaris; settings: dog; outline: as §1
Ebolavirus [9] = experiment: Antiviral activity against Ebolavirus infected in mouse assessed as protection against viral infection at 60 mg/kg/day relative to control; assay type: functional
Ebolavirus [10] = experiment: Antiviral activity against Ebolavirus infected in monkey assessed as protection against viral infection at 3.3 mg/kg/day relative to control; assay type: functional
HeLa [11] = experiment: Induction of lysosomotropism in human HeLa cells infected with Ebolavirus assessed as expansion of acid compartments at 0.01 uM for 2 hrs by acridine orange staining based assay; assay type: functional, cell-based
Outline: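 HeLa cells pretreated 2 h, then acridine orange for 30 min, washed and imaged. Total intensity and average area of acridine orange fluorescence quantified by high-content imaging. Mean ± SD of 8 wells, about 3000 cells each, three independent experiments.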

[12] = target: Cathepsin B (Homo sapiens) (UniProt P07858); experiment: Inhibition of cathepsin B activity in human HeLa cells at 0.01 uM after 12 hrs by magic red substrate based fluorescence assay; assay type: cell-based
Outline: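 HeLa cells were exposed to compound for 12 h, then given the Magic Red cathepsin B peptide reporter, washed, and imaged at Ex/Em 590/630. Total intensity and average area of red fluorescence were scored by high-content analysis. Eight wells per point, about 3000 cells/well, mean ± SD, three independent experiments.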

HeLa [13] = experiment: Induction of lysosomotropism in human HeLa cells infected with Ebolavirus assessed as increase in fluorescence intensity of acid compartments at 0.01 uM for 1 hr by Lysosensor DND189 staining based assay; assay type: functional, cell-based
Outline: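 HeLa cells were pretreated 1 h with compound (Bafilomycin A1 at 0.01 μM as acidification control), then stained with LysoSensor DND 189 for 10 min and washed. Live imaging at Ex/Em 443/505 nm. Fluorescence intensity per area was quantified by image analysis. Eight wells per point, about 3000 cells/well, mean ± SD, three independent experiments.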

Nc1ncnc2c(C[C@@H]3N[C@H](CO)[C@@H](O)[C@H]3O)c[nH]c12
pEC50 (Ebolavirus [1]): 4.93 to 5.47 | Activity (Ebolavirus [2]): 100%

CN(C)CCOCCNc1ccnc2c1ccc1c2ccc2c(NCCOCCN(C)C)ccnc21
CC50 at 2 h [3]: 7 µM | EC90 (Ebolavirus [4]): 6.74 µM | pEC50 (Ebolavirus [4]): 5.45 | selectivity ratio [5]: 2

CCN(CC)CCCNc1ccnc2c1ccc1c2ccc2c(NCCN3CCOCC3)ccnc21
CC50 at 2 h [3]: > 10 µM | EC90 (Ebolavirus [4]): 4.85 µM | pEC50 (Ebolavirus [4]): 6.10 | selectivity ratio [5]: > 12.6

CC(C)COCC(CN(Cc1ccccc1)c1ccccc1)N1CCCC1 (stereo unspecified) [BEPRIDIL]
Activity (Ebolavirus [6]): 100%

CCN(CC)CCNc1ccnc2c(NCCN(CC)CC)ccnc12
CC50 at 2 h [3]: > 25 µM | EC90 (Ebolavirus [4]): 62.6 µM | pEC50 (Ebolavirus [4]): 4.85 | selectivity ratio [5]: > 1.8

OC(CNc1ccnc2cccnc12)CN1CCOCC1 (stereo unspecified)
EC50 (Ebolavirus [4]): Not Active

COc1cc2nc(N3CCN(C(=O)c4ccco4)CC3)nc(N)c2cc1OC [PRAZOSIN]
Papp A→B [7]: 27.6 to 30 ×10⁻⁶ cm/s | Papp B→A [8]: 48.6 to 58.9 ×10⁻⁶ cm/s

c1cc(NCCCN2CCOCC2)c2nccc(NCCCN3CCOCC3)c2n1
pEC50 (Ebolavirus [4]): 5.00

NCCCNc1ccnc2c1ccc1c2ccc2c(NCCCN)ccnc21
CC50 at 2 h [3]: > 10 µM | EC90 (Ebolavirus [4]): 20.5 µM | pEC50 (Ebolavirus [4]): 5.00 | selectivity ratio [5]: > 1

CN(C)CCOc1ccc(/C(=C(/CCCl)c2ccccc2)c2ccccc2)cc1 [TOREMIFENE]
Activity (Ebolavirus [9]): 50% | pEC50 (Ebolavirus [1]): 5.76 to 6.01

CCC(CC)COC(=O)[C@H](C)N[P@](=O)(OC[C@H]1O[C@@](C#N)(c2ccc3c(N)ncnn23)[C@H](O)[C@@H]1O)Oc1ccccc1
Activity (Ebolavirus [10]): 100% | pEC50 (Ebolavirus [1]): 6.85 to 7.22

CO/C1=C\C(C)=C\[C@@H](C)[C@@H](O)[C@@H](C)C/C(C)=C/C=C/[C@H](OC)[C@@H]([C@@H](C)[C@@H](O)[C@H](C)[C@@]2(O)C[C@@H](O)[C@H](C)[C@@H](C(C)C)O2)OC1=O
Activity (HeLa [11]): inactive | inhibition [12]: Active | Activity (HeLa [13]): Active

c1cc(NCCN2CCOCC2)c2nccc(NCCN3CCOCC3)c2n1
CC50 at 2 h [3]: > 25 µM | EC50 (Ebolavirus [4]): Not Active

NCCCCNc1ccnc2c1ccc1c2ccc2c(NCCCCN)ccnc21
CC50 at 2 h [3]: > 10 µM | EC90 (Ebolavirus [4]): 23.5 µM | pEC50 (Ebolavirus [4]): 5.00 | selectivity ratio [5]: > 1
